According to ChEMBL document CHEMBL4393701, “Appendix A. dithioloquinolinethiones as new potential multitargeted antibacterial and antifungal agents: Synthesis, biological evaluation and molecular docking studies” (2019):
≈ marks a conversion by molar mass, not a printed value.

Columns and labels:
Bacillus cereus [1] = assay: Antibacterial activity against Bacillus cereus clinical isolate after 24 hrs by iodonitrotetrazolium chloride dye based microdilution assay; format: functional
Summary of the method: (§1)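 Fresh overnight cultures adjusted spectrophotometrically to 1×10^5 CFU/mL, giving 1.0×10^4 CFU per well in tryptic soy broth. Compounds were dissolved in 5% DMSO and tested at 0.001-1.0 mg/ml by serial dilution; 5% DMSO was the negative control. After 24 h at 37 °C, 0.2 mg/mL INT solution was added for 30 min at 37 °C and OD read at 655 nm. MIC is the lowest concentration giving significant growth inhibition versus the positive control. Duplicates, repeated three times.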

Bacillus cereus [2] = assay: Bactericidal activity against Bacillus cereus clinical isolate incubated for 24 hrs followed by re-plating on tryptic soy broth; format: functional
Summary of the method: (§2)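 Bacteria were grown in tryptic soy broth, 1.0×10^4 CFU per well, with compounds in 5% DMSO at 0.001-1.0 mg/ml for 24 h at 37 °C. Then 10 µL was subcultured into fresh TSB. MBC is the lowest concentration showing no growth after subculture, taken as 99.5% kill of the original inoculum. Duplicates, repeated three times.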

Micrococcus flavus [3] = assay: Antibacterial activity against Micrococcus flavus ATCC 10240 after 24 hrs by iodonitrotetrazolium chloride dye based microdilution method; format: functional; conditions: ATCC 10240, 24 h; summary of the method: as §1
Micrococcus flavus [4] = assay: Bactericidal activity against Micrococcus flavus ATCC 10240 incubated for 24 hrs followed by re-plating on tryptic soy broth; format: functional; conditions: ATCC 10240, 24 h; summary of the method: as §2
Staphylococcus aureus [5] = assay: Antibacterial activity against Staphylococcus aureus ATCC 6538 after 24 hrs by iodonitrotetrazolium chloride dye based microdilution method; format: functional; conditions: ATCC 6538, 24 h; summary of the method: as §1
Staphylococcus aureus [6] = assay: Bactericidal activity against Staphylococcus aureus ATCC 6538 incubated for 24 hrs followed by re-plating on tryptic soy broth; format: functional; conditions: ATCC 6538, 24 h; summary of the method: as §2
Listeria monocytogenes [7] = assay: Antibacterial activity against Listeria monocytogenes NCTC 7973 after 24 hrs by iodonitrotetrazolium chloride dye based microdilution method; format: functional; conditions: NCTC 7973, 24 h; summary of the method: as §1
Listeria monocytogenes [8] = assay: Bactericidal activity against Listeria monocytogenes NCTC 7973 incubated for 24 hrs followed by re-plating on tryptic soy broth; format: functional; conditions: NCTC 7973, 24 h; summary of the method: as §2
Enterobacter cloacae [9] = assay: Antibacterial activity against Enterobacter cloacae clinical isolate after 24 hrs by iodonitrotetrazolium chloride dye based microdilution method; format: functional; summary of the method: as §1
Enterobacter cloacae [10] = assay: Bactericidal activity against Enterobacter cloacae incubated for 24 hrs followed by re-plating on tryptic soy broth; format: functional; summary of the method: as §2
Pseudomonas aeruginosa [11] = assay: Antibacterial activity against Pseudomonas aeruginosa ATCC 27853 after 24 hrs by iodonitrotetrazolium chloride dye based microdilution method; format: functional; conditions: ATCC 27853, 24 h; summary of the method: as §1
Pseudomonas aeruginosa [12] = assay: Bactericidal activity against Pseudomonas aeruginosa ATCC 27853 incubated for 24 hrs followed by re-plating on tryptic soy broth; format: functional; conditions: ATCC 27853, 24 h; summary of the method: as §2
Salmonella typhimurium [13] = assay: Antibacterial activity against Salmonella typhimurium ATCC 13311 after 24 hrs by iodonitrotetrazolium chloride dye based microdilution method; format: functional, Salmonella enterica subsp. enterica serovar Typhimurium; conditions: Salmonella enterica, ATCC 13311, 24 h; summary of the method: as §1
Salmonella typhimurium [14] = assay: Bactericidal activity against Salmonella typhimurium ATCC 13311 incubated for 24 hrs followed by re-plating on tryptic soy broth; format: functional, Salmonella enterica subsp. enterica serovar Typhimurium; conditions: Salmonella enterica, ATCC 13311, 24 h; summary of the method: as §2
Escherichia coli [15] = assay: Antibacterial activity against Escherichia coli ATCC 35210 after 24 hrs by iodonitrotetrazolium chloride dye based microdilution method; format: functional; conditions: ATCC 35210, 24 h; summary of the method: as §1
Escherichia coli [16] = assay: Bactericidal activity against Escherichia coli ATCC 35210 incubated for 24 hrs followed by re-plating on tryptic soy broth; format: functional; conditions: ATCC 35210, 24 h; summary of the method: as §2
Aspergillus fumigatus [17] = assay: Antifungal activity against Aspergillus fumigatus ATCC 1022 after 72 hrs by microdilution technique; format: functional; conditions: ATCC 1022, 72 h
Summary of the method: (§3)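 Spores were washed off malt agar with 0.85% saline containing 0.1% Tween 80 and adjusted to about 1.0×10^5 per well. Compounds in 5% DMSO were serially diluted (0.001-1.0 mg/ml) in malt broth with inoculum. Plates were shaken at 160 rpm for 72 h at 28 °C. MIC is the lowest concentration without visible growth under a binocular microscope. Three independent experiments in duplicate.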

Aspergillus fumigatus [18] = assay: Fungicidal activity against Aspergillus fumigatus ATCC 1022 incubated for 72 hrs followed by sub-culturing on broth malt medium and measured after 72 hrs; format: functional; conditions: ATCC 1022, 72 h
Summary of the method: (§4)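 After 72 h exposure in malt broth, 2 µL from test wells was subcultured into wells holding 100 µL broth and incubated a further 72 h at 28 °C. MFC is the lowest concentration with no visible growth, taken as 99.5% kill of the original inoculum. Three independent experiments in duplicate.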

Aspergillus versicolor [19] = assay: Antifungal activity against Aspergillus versicolor ATCC 11730 after 72 hrs by microdilution method; format: functional; conditions: ATCC 11730, 72 h; summary of the method: as §3
Aspergillus versicolor [20] = assay: Fungicidal activity against Aspergillus versicolor ATCC 11730 incubated for 72 hrs followed by sub-culturing on broth malt medium and measured after 72 hrs; format: functional; conditions: ATCC 11730, 72 h; summary of the method: as §4
Aspergillus ochraceus [21] = assay: Antifungal activity against Aspergillus ochraceus ATCC 12066 after 72 hrs by microdilution technique; format: functional; conditions: ATCC 12066, 72 h; summary of the method: as §3
Aspergillus ochraceus [22] = assay: Fungicidal activity against Aspergillus ochraceus ATCC 12066 incubated for 72 hrs followed by sub-culturing on broth malt medium and measured after 72 hrs; format: functional; conditions: ATCC 12066, 72 h; summary of the method: as §4
Aspergillus niger [23] = assay: Antifungal activity against Aspergillus niger ATCC 6275 after 72 hrs by microdilution technique; format: functional; conditions: ATCC 6275, 72 h; summary of the method: as §3
Aspergillus niger [24] = assay: Fungicidal activity against Aspergillus niger ATCC 6275 incubated for 72 hrs followed by sub-culturing on broth malt medium and measured after 72 hrs; format: functional; conditions: ATCC 6275, 72 h; summary of the method: as §4
Trichoderma viride [25] = assay: Antifungal activity against Trichoderma viride IAM 5061 after 72 hrs by microdilution technique; format: functional; conditions: IAM 5061, 72 h; summary of the method: as §3
Trichoderma viride [26] = assay: Fungicidal activity against Trichoderma viride IAM 5061 incubated for 72 hrs followed by sub-culturing on broth malt medium and measured after 72 hrs; format: functional; conditions: IAM 5061, 72 h; summary of the method: as §4
Penicillium ochrochloron [27] = assay: Antifungal activity against Penicillium ochrochloron ATCC 9112 after 72 hrs by microdilution technique; format: functional; conditions: ATCC 9112, 72 h; summary of the method: as §3
Penicillium ochrochloron [28] = assay: Fungicidal activity against Penicillium ochrochloron ATCC 9112 incubated for 72 hrs followed by sub-culturing on broth malt medium and measured after 72 hrs; format: functional; conditions: ATCC 9112, 72 h; summary of the method: as §4
[29] = Antifungal activity against Penicillium funiculosum ATCC 36839 after 72 hrs by microdilution technique; format: functional; conditions: Talaromyces pinophilus, ATCC 36839, 72 h; summary of the method: as §3
[30] = Fungicidal activity against Penicillium funiculosum ATCC 36839 incubated for 72 hrs followed by sub-culturing on broth malt medium and measured after 72 hrs; format: functional; conditions: Talaromyces pinophilus, ATCC 36839, 72 h; summary of the method: as §4
Penicillium cyclopium [31] = assay: Antifungal activity against Penicillium verrucosum var. cyclopium food isolate after 72 hrs by microdilution technique; format: functional; summary of the method: as §3
Penicillium cyclopium [32] = assay: Fungicidal activity against Penicillium verrucosum var. cyclopium food isolate incubated for 72 hrs followed by sub-culturing on broth malt medium and measured after 72 hrs; format: functional; summary of the method: as §4

Row | Compound | MIC (Bacillus cereus [1]) [µM] | MBC (Bacillus cereus [2]) [µM] | MIC (Micrococcus flavus [3]) [µM] | MBC (Micrococcus flavus [4]) [µM] | MIC (Staphylococcus aureus [5]) [µM] | MBC (Staphylococcus aureus [6]) [µM] | MIC (Listeria monocytogenes [7]) [µM] | MBC (Listeria monocytogenes [8]) [µM] | MIC (Enterobacter cloacae [9]) [µM] | MBC (Enterobacter cloacae [10]) [µM] | MIC (Pseudomonas aeruginosa [11]) [µM] | MBC (Pseudomonas aeruginosa [12]) [µM] | MIC (Salmonella typhimurium [13]) [µM] | MBC (Salmonella typhimurium [14]) [µM] | MIC (Escherichia coli [15]) [µM] | MBC (Escherichia coli [16]) [µM] | MIC (Aspergillus fumigatus [17]) [×10⁻² mM] | MFC (Aspergillus fumigatus [18]) [×10⁻² mM] | MIC (Aspergillus versicolor [19]) [×10⁻² mM] | MFC (Aspergillus versicolor [20]) [×10⁻² mM] | further results
1 | CC1(C)c2ssc(=S)c2-c2ccccc2N1C(=O)CSC1=NCCS1 | 106 (≈ 45 µg/mL) | 141 (≈ 59.9 µg/mL) | 106 (≈ 45 µg/mL) | 141 (≈ 59.9 µg/mL) | 106 (≈ 45 µg/mL) | 141 (≈ 59.9 µg/mL) | 106 (≈ 45 µg/mL) | 141 (≈ 59.9 µg/mL) | 70.7 (≈ 30 µg/mL) | 141 (≈ 59.9 µg/mL) | 70.7 (≈ 30 µg/mL) | 141 (≈ 60 µg/mL) | 106 (≈ 45 µg/mL) | 141 (≈ 60 µg/mL) | 106 (≈ 45 µg/mL) | 141 (≈ 59.9 µg/mL) | 3.53 | 7.06 | 3.53 | 7.06 | MIC (Aspergillus ochraceus [21]): 1.88 ×10⁻² mM; MFC (Aspergillus ochraceus [22]): 3.53 ×10⁻² mM; MIC (Aspergillus niger [23]): 3.53 ×10⁻² mM; MFC (Aspergillus niger [24]): 7.06 ×10⁻² mM; MIC (Trichoderma viride [25]): 1.88 ×10⁻² mM; MFC (Trichoderma viride [26]): 3.53 ×10⁻² mM; MIC (Penicillium ochrochloron [27]): 3.53 ×10⁻² mM; MFC (Penicillium ochrochloron [28]): 7.06 ×10⁻² mM; MIC [29]: 3.53 ×10⁻² mM; MFC [30]: 7.06 ×10⁻² mM; MIC (Penicillium cyclopium [31]): 3.53 ×10⁻² mM; MFC (Penicillium cyclopium [32]): 7.06 ×10⁻² mM
2 | COc1ccc2c(c1)-c1c(ssc1=S)C(C)(C)N2C(=O)CSc1nc2ccccc2s1 | 29.8 (≈ 15 µg/mL) | 59.7 (≈ 30 µg/mL) | 29.8 (≈ 15 µg/mL) | 59.7 (≈ 30 µg/mL) | 29.8 (≈ 15 µg/mL) | 59.7 (≈ 30 µg/mL) | 29.8 (≈ 15 µg/mL) | 59.7 (≈ 30 µg/mL) | 29.8 (≈ 15 µg/mL) | 59.7 (≈ 30 µg/mL) | 29.8 (≈ 15 µg/mL) | 59.7 (≈ 30 µg/mL) | 29.8 (≈ 15 µg/mL) | 59.7 (≈ 30 µg/mL) | 29.8 (≈ 15 µg/mL) | 59.7 (≈ 30 µg/mL) | 1.59 | 2.98 | 1.59 | 2.98 | MIC (Aspergillus ochraceus [21]): 1.59 ×10⁻² mM; MFC (Aspergillus ochraceus [22]): 2.98 ×10⁻² mM; MIC (Aspergillus niger [23]): 1.59 ×10⁻² mM; MFC (Aspergillus niger [24]): 2.98 ×10⁻² mM; MIC (Trichoderma viride [25]): 0.8 ×10⁻² mM; MFC (Trichoderma viride [26]): 1.59 ×10⁻² mM; MIC (Penicillium ochrochloron [27]): 0.4 ×10⁻² mM; MFC (Penicillium ochrochloron [28]): 0.8 ×10⁻² mM; MIC [29]: 1.59 ×10⁻² mM; MFC [30]: 2.98 ×10⁻² mM; MIC (Penicillium cyclopium [31]): 1.59 ×10⁻² mM; MFC (Penicillium cyclopium [32]): 2.98 ×10⁻² mM
